tolC growth inh: growth inhibitors of E. coli tolC mutant, primary screen, strain BW25113 ΔtolC::kan, 384-well | OD615 | AID 573, 2007 | growth inhibition, % at 10 µM (by protocol) | actives 2.2% (n = 65,000);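 active = growth inhibition at or above a cutoff equal to the mean over every tested compound plus 3 SD, cut at about 60% in these data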;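 note: growth measured after 20 h incubation at 37 °C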
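Assay system: tolC-deleted E. coli BW25113. Medium: kanamycin-containing LB broth (50 µg/mL). Dosing: 10 µM final, single dose. Timing: bacterial growth with compound for 20 h at 37 °C. Detection: A615 absorbance measurement. Read-out basis: growth inhibition in percent.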
HUVEC inhibit: inhibitors of HUVEC proliferation, primary screen, cell-based, 384-well. CellTiter-Glo luminescence, 72 h; active compounds read low. actives 1.1% (n = 86,000). viability, % at 10 µM (by protocol);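 active = viability at or below 30%; inactive = viability above 30%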;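 note: 100% = median luminescence of DMSO-only cell control wells on each plate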
H69AR inhibit: proliferation blockers of H69AR lung cancer cells, primary screen, cell-based, human, 86K library | AID 598, 2007 | actives 6% (n = 85,000) | viability, % at 10 µM | H69AR lung tumor viability, ATP luminescence, 72 h; active compounds read low;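 active = viability at or below 40%; inactive = viability above 40%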;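 note: multidrug resistant small cell line overexpressing MRP-1 efflux transporter; 100% = mean luminescence of untreated control wells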
E coli WT exp: growth inhibitors of wild-type E. coli, primary screen, strain BW25113, expanded library, OD600; AID 710, 2007; actives 0.15% (n = 98,000); growth inhibition, % at 100 µM; OD600 absorbance;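 active = growth inhibition above about 50% at one test dose, limit read from the data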;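 note: growth measured after 20 h incubation at 37 °C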
Jurkat tox 60K: cytotoxicity toward Jurkat T cells, primary screen, cytotoxicity control, cell-based, Jurkat E6.1, 60K MLSMR library | Jurkat E6.1 viability, ATP luminescence, 48 h | inhibition, % at 4 µM | actives 1.2% (n = 56,000);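 active = inhibition above the mean inhibition of all tested compounds plus 3 SD, cut at about 28% in these data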
Lung fibro prol: antiproliferative effect on LL 47 fibroblasts – human, LL 47 cells, CellTiter-Glo luminescence, primary screen; actives 1.1% (n = 85,000); viability, % at 10 µM; LL 47 human lung fibroblast viability, ATP luminescence; active compounds read low;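 active = viability at or below 50% in the single dose screen; inactive = viability above 50%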;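 note: compound exposure lasted 72 h before the ATP readout; 100% = median luminescence of untreated cell-only wells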
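test system = LL 47 human lung fibroblasts | amount = 1,150 fibroblasts seeded per well | medium = 15% FBS in IMEM | times = overnight cell rest, 72 h compound treatment at 37 °C | measured by = CellTiter-Glo luminescence measuring cellular ATP | read-out = viability percentage against median untreated-cell control | benchmarks = cell-only wells, no compound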
Numbers without * were called inactive; x = not tested or not shown. Most compounds without a hit are left out; they make up all but 6.4% or so of the library.

SMILES	tolC growth inh	HUVEC inhibit	H69AR inhibit	E coli WT exp	Jurkat tox 60K	Lung fibro prol
Oc1ccccc1-c1cc(-c2ccccc2Cl)[nH]n1	100.0*	25.0*	22.1*	4.0	6.5	100.8
COC(=O)C1CCN(C(=O)COc2ccc(Cl)cc2)CC1	1.8	100.4	95.3	6.0	3.2	94.9
CCOC(=O)Cn1nnnc1CN(Cc1cccs1)Cc1cc2cc(C)cc(C)c2[nH]c1=O	x	88.6	81.6	-3.0	x	101.4
CCc1ccccc1NS(=O)(=O)c1ccc2[nH]cc(C(=O)NCc3ccco3)c(=O)c2c1	100.0*	27.9*	70.3	1.0	7.8	88.9
O=S(=O)(NCCSc1ccc(Cl)cc1)c1ccc2c(c1)OCCO2	100.0*	94.8	95.5	-8.0	-0.8	90.7
CCOc1ccc2[nH]c(=O)c(CN(Cc3ccco3)C(=O)c3cccc(F)c3)cc2c1	-2.6	85.8	78.0	-17.0	11.4	88.9
CCOC(=O)N1CCN(C(=O)C2CCCN(Cc3nc(-c4ccc(Cl)cc4)oc3C)C2)CC1 (centres undefined)	6.8	84.4	81.7	3.0	48.9*	92.5
Cc1c(S(=O)(=O)Nc2cc(Cl)ccc2Cl)c(=O)n(C)c(=O)n1C	10.0	103.0	91.0	2.0	-0.5	80.9
CCOc1cc(N2CCOCC2)c(OCC)cc1NC(=O)COc1ncnc2ccc(Br)cc12	x	73.4	47.2	-6.0	x	42.4*
C=C(Br)Cn1c(CC(C)C)nc2ccccc21	-3.4	100.1	89.1	7.0	2.7	97.0
CCN(CC)C(=O)CSc1nc(N)c2c3c(sc2n1)CC(C)CC3 (centres undefined)	x	89.1	37.2*	-3.0	x	96.8
CCC(Sc1nnc(-c2ccc(C)c(Cl)c2)n1CC)C(=O)Nc1nccs1 (centres undefined)	81.0*	87.3	82.6	14.0	21.9	103.1
c1ccc2nc3c(nc2c1)c1ccccc1n3CCN1CCOCC1	43.7	92.2	83.4	5.0	1.1	84.1
O=C(CC1(O)C(=O)N(Cc2ccccc2)c2ccccc21)c1ccncc1 (centres undefined)	6.7	74.6	17.4*	5.0	-4.8	98.0
Cc1cccc(-n2ncc3c(N4CCN(c5nc(C)cc(C)n5)CC4)ncnc32)c1	-11.7	86.1	93.3	x	-4.9	94.6
CC1=CC(C)(C)N(C(=O)CN2C(=O)c3ccccc3C2=O)c2ccccc21	42.5	97.9	96.2	11.0	1.5	100.8
Cc1ccccc1CS(=O)(=O)CCC(=O)NCCCN1CCOCC1	-16.9	x	x	2.0	5.5	x
CCOC(=O)c1sc(NC(=O)CSc2nnnn2-c2ccccc2)nc1C	14.5	82.4	71.6	0.0	-4.5	98.8
Clc1ccc(-n2ncc3c(NCc4cccs4)ncnc32)cc1	10.2	87.3	40.9	-7.0	x	34.0*
Cc1cccc(-n2ncc3c(N4CCCc5ccccc54)ncnc32)c1	x	86.5	34.6*	-10.0	x	94.2
CC[C@H]1OC(=O)C[C@@H](O)[C@H](C)[C@@H](O[C@@H]2O[C@H](C)C[C@H](N(C)C)[C@H]2O)[C@@H](CC=O)C[C@@H](C)C(=O)C=C[C@]2(C)O[C@H]2[C@@H]1C	3.3	80.4	25.4*	x	x	37.9*
COC(=O)c1cc(=O)n(Cc2cccs2)c(=NCc2cccs2)s1	-8.4	x	x	-11.0	x	x
COc1cc(OC)cc(-n2nc(C(=O)NCCCN3CCOCC3)c3ccccc3c2=O)c1	-10.1	x	x	6.0	-5.9	x
COc1ccc(-n2nnnc2-c2cccc(OC)c2)cc1	-3.3	49.3	25.7*	3.0	78.0*	58.1
Oc1cc(Cc2ccccc2)cnc1CN1CCCCC1	-12.7	111.9	94.5	5.0	-3.4	105.4
Cc1ccc(OCCN2CCN(C(=O)CCC(=O)Nc3nnc(C)s3)CC2)cc1	-5.1	105.1	106.0	-5.0	13.4	99.5
Cc1ccc(C(=O)C(C(=O)/C=C/c2ccccc2)=C2SCCCS2)cc1	x	23.2*	2.3*	x	x	32.4*

High-throughput results deposited in PubChem BioAssay by several laboratories.
